Results filed as inconclusive are left out.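 How the source made its calls, unless noted: active means RAM network inhibition above 8.4% in each of two replicates, 3 SD over the compound average; inconclusive means above 8.4% inhibition in only one replicate; inactive means 8.4% inhibition or less in each replicate.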
Key:
[1] = OD615 S. cerevisiae growth inhibition, permissive medium, pilot counter-assay, permissive growth control for S. cerevisiae lifespan shortening project (AID 705;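 active means growth inhibition above 25% in both replicates, a cutoff set 3 SD above the mean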); settings: OD615, 24 h, at 10 µM, active compounds read high
Outline: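 assay system = Saccharomyces cerevisiae strain carrying genetically modified DeaD replicative-lifespan system | medium = SC raffinose/galactose permissive medium | dosing = 10 µM single dose, 0.25% DMSO | schedule = 24 h compound exposure at 30 °C after 4 h pre-growth | measured by = OD at 615 nm | read-out basis = growth inhibition from lowered OD615 after 24 h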

[2] = Restrictive medium S. cerevisiae growth inhibition, OD615, pilot screen of yeast lifespan reduction project, restrictive growth control (AID 706;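 active means growth inhibition above a set limit, 3 SD over mean compound inhibition, in both replicates, cut at about 43% in these data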;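 further: modified DeaD lifespan yeast strain shifted to restrictive glucose medium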); settings: OD615, 48 h, at 10 µM, active compounds read high
Outline: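 Buffer or medium: CSMM-D glucose medium. Material: genetically modified Saccharomyces cerevisiae, DeaD replicative lifespan assay strain. Times: 48 h compound exposure at 30 °C. Measured by: optical density at 615 nm.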

[3] = viability gain of MRP-1-high H69AR cells under doxorubicin, pilot screen, MRP-1 activator project, CellTiter-Glo, duplicate (AID 807;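 active means viability increase at or above a cutoff of the median across tested compounds plus 3 SD, cut at about 8.5% in these data, passing the limit was not always enough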;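 further: compound pretreatment 18-22 h then 72 h combined with doxorubicin; 0% = doxorubicin alone and 100% = vehicle without doxorubicin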); settings: H69AR viability with doxorubicin, CellTiter-Glo luminescence; at 10 µM; active compounds read high
[4] = growth suppression of beta-catenin knockout HCT116, pilot screen, human colon tumor cells (AID 823;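 active means cell viability at or below a set limit in both duplicate runs, the limit being the all-compound median minus 4 SD, cut at about 23% in these data, passing the limit was not always enough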;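 further: 0% = wells killed by 20 µM Hyamine and 100% = untreated DMSO cell wells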); settings: CellTiter-Glo, 60 h, at 10 µM, active compounds read low
[5] = growth suppression of PTEN-deleted HCT116, pilot screen, cell-based, HCT116 clonal line, CellTiter-Glo (AID 824;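 active means viability at or below 27.92% in each of two runs, the all-compound median minus 4 SD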;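 further: 0% = 20 µM Hyamine control and 100% = vehicle cell control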); settings: 60 h, at 10 µM, active compounds read low
[6] = inhibitors of the yeast RAM network, pilot screen, dse1pr::URA3 reporter, 5-FOA selection (AID 869;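 active means inhibition over a set limit, the all-compound mean plus 3 SD, in both replicate runs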;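 further: 0% = DMSO wells with no growth and 100% = 10 µM 1-NA-PP1 with full growth; RAM network block rescues cells from 5-FOA so hits raise OD615 growth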); settings: S. cerevisiae dse1pr::URA3 5-FOA growth, OD615, 2 d; at 10 µM; active compounds read high; strain carries analog-sensitive mutant Cbk1 kinase
[7] = RAM signaling pathway blockade in yeast – S. cerevisiae, Pdr1DBD-CYC8 efflux-inhibited sensitized strain, primary screen (AID 1298);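 further: 0% = DMSO untreated cells without growth and 100% = 10 µM 1-NA-PP1 full growth; higher means more yeast growth rescued from 5-FOA killing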; settings: S. cerevisiae cbk1-as DSE1-URA3 strain, 5-FOA growth OD615, 2 d; at 50 µM; active compounds read high

c1nc(N2CCCCC2)c2[nH]cnc2n1
inactive: growth inhibition [1] -2.33% | growth inhibition [2] -9.23% | viability increase [3] -5.39% | viability [4] 113% | viability [5] 102% | inhibition [6] 1.4% | RAM network inhibition [7] 2.24%

O=c1[nH]c2ccccc2n1Cc1ccc(F)cc1
inactive: growth inhibition [1] -5.88% | growth inhibition [2] -4.46% | viability increase [3] 1.93% | viability [4] 96.6% | viability [5] 92.4% | inhibition [6] 1.71% | RAM network inhibition [7] -0.05%

C=CCOc1cccc(C2c3c(oc4ccccc4c3=O)C(=O)N2c2ccccn2)c1 (stereo not drawn)
inactive: growth inhibition [1] -8.5% | growth inhibition [2] -8.1% | viability increase [3] -4.17% | viability [4] 79.7% | viability [5] 81.6% | inhibition [6] 2.12% | RAM network inhibition [7] 9.18%

Cn1c(NCc2ccccc2Cl)nc2ccccc21
inactive: growth inhibition [1] -5.4% | growth inhibition [2] -11.6% | viability increase [3] 0.98% | viability [4] 97.5% | viability [5] 92.8% | inhibition [6] 0.3% | RAM network inhibition [7] 1.78%

Cc1ccc2cc(CCNC(=O)C3CCCC3)c(=O)[nH]c2c1
inactive: growth inhibition [1] -7.07% | growth inhibition [2] -9.72% | viability increase [3] 1.09% | viability [4] 107% | viability [5] 98.2% | inhibition [6] 3.17% | RAM network inhibition [7] 4.58%

O=C(C1CCCN(S(=O)(=O)c2cccc3cccnc23)C1)N1CCN(c2ccc(F)cc2)CC1 (stereo not drawn)
inactive: growth inhibition [1] 2.49% | growth inhibition [2] 2.17% | viability increase [3] -0.16% | viability [4] 47.9% | viability [5] 61.8% | inhibition [6] -0.585% | RAM network inhibition [7] 2.25%

COCCNc1cc(C)nc2c(-c3ccccc3OC)c(C)nn12
inactive: growth inhibition [1] -1.17% | growth inhibition [2] 4.02% | viability increase [3] -2.38% | viability [4] 97.2% | viability [5] 94.2% | inhibition [6] 1.74% | RAM network inhibition [7] 0.56%

COc1cc(OC)cc(-c2cc(NC(C)=O)n[nH]2)c1
inactive: growth inhibition [1] -4.33% | growth inhibition [2] 6.38% | viability increase [3] -3.17% | viability [4] 90.8% | viability [5] 91.3% | inhibition [6] 0.965% | RAM network inhibition [7] 4.1%

CCCC(=O)Nc1ccccc1-c1nnc(SC)[nH]c1=O
inactive: growth inhibition [1] -10.4% | growth inhibition [2] 1.72% | viability increase [3] -2.76% | viability [4] 113% | viability [5] 99.3% | inhibition [6] 1.06% | RAM network inhibition [7] 1.27%

COc1ccc(C(c2sc3ncnn3c2O)N2CCN(c3ccccc3F)CC2)cc1OC (stereo not drawn)
inactive: growth inhibition [1] 0.27% | growth inhibition [2] 11.7% | viability increase [3] 1.69% | viability [4] 103% | viability [5] 92% | inhibition [6] 1.3% | RAM network inhibition [7] 1.06%

CCCCn1ccc(=O)c2c(C(F)(F)F)nccc21
inactive: growth inhibition [1] -6.65% | growth inhibition [2] -11.4% | viability increase [3] -3.12% | viability [4] 87.8% | viability [5] 84.4% | inhibition [6] 1.19% | RAM network inhibition [7] -0.41%

CCN1C(=O)CC(N2CCN(c3ccc(Cl)cc3)CC2)C1=O (stereo not drawn)
inactive: growth inhibition [1] -18.6% | growth inhibition [2] -7.02% | viability increase [3] 1.46% | viability [4] 98% | viability [5] 94.6% | inhibition [6] 1.04% | RAM network inhibition [7] 4.19%

c1ccc2c(c1)[nH]c1nc3nncn3nc12
inactive: growth inhibition [1] -7.18% | growth inhibition [2] -14.9% | viability increase [3] -1.07% | viability [4] 94% | viability [5] 93% | inhibition [6] 1.29% | RAM network inhibition [7] 7.04%

CC(=O)Nc1ccc(S(=O)(=O)N2CCSCC2)cc1
inactive: growth inhibition [1] -14.7% | growth inhibition [2] -27.7% | viability increase [3] -2.25% | viability [4] 98.6% | viability [5] 98.5% | inhibition [6] 1.88% | RAM network inhibition [7] 3.21%

CCCCn1c2nc3ccccc3nc2c2c(=N)oc(C)nc21
inactive: growth inhibition [1] -7.3% | growth inhibition [2] -6.79% | viability increase [3] -4.49% | viability [4] 96.6% | viability [5] 85.1% | inhibition [6] 0.265% | RAM network inhibition [7] 0.62%

Cc1c(C#N)c2ccccc2n1CC(=O)NCCc1c[nH]c2ccccc12
inactive: growth inhibition [1] -12.2% | growth inhibition [2] 5.17% | viability increase [3] -6.08% | viability [4] 52.7% | viability [5] 64.3% | inhibition [6] 3.73% | RAM network inhibition [7] 8.41%

CCN(c1ccccc1)c1cc(C)nc2ncnn12
inactive: growth inhibition [1] -18% | growth inhibition [2] -1.56% | viability increase [3] -3.24% | viability [4] 96.7% | viability [5] 94.9% | inhibition [6] 1.6% | RAM network inhibition [7] 4.57%

COc1ccc(-n2c3c(cc(C(=O)N4CCC(C)CC4)c2=O)C(=O)CC(C)(C)C3)cc1
inactive: growth inhibition [1] -3.21% | growth inhibition [2] 7.18% | viability increase [3] -2.27% | viability [4] 111% | viability [5] 101% | inhibition [6] 1.98% | RAM network inhibition [7] 0.25%

CC1CC(C)CN(C(=O)CSc2nnc(-c3ccc(F)cc3)o2)C1 (stereo not drawn)
inactive: growth inhibition [1] -2.08% | growth inhibition [2] 5.43% | viability increase [3] -0.28% | viability [4] 94.5% | viability [5] 99.8% | inhibition [6] 0.645% | RAM network inhibition [7] 2.78%

COc1ccccc1CNC(=O)c1nnc(Cc2ccc(Cl)cc2)o1
inactive: growth inhibition [1] -9.86% | growth inhibition [2] 15.4% | viability increase [3] 2.29% | viability [4] 103% | viability [5] 99.8% | inhibition [6] 1.81% | RAM network inhibition [7] 1.15%

CN(Cc1ccccc1)C(=O)CCS(=O)(=O)c1ccc2c(c1)n(C)c(=O)c(=O)n2C
inactive: growth inhibition [1] -4.66% | growth inhibition [2] -4.58% | viability increase [3] 0.66% | viability [4] 95.7% | viability [5] 100% | inhibition [6] 1.23% | RAM network inhibition [7] 4.6%

CCOc1ccc2nc(N3CCCC(C(=O)NCCCN4CCOCC4)C3)sc2c1 (stereo not drawn)
inactive: growth inhibition [1] -10.1% | growth inhibition [2] -15.6% | viability increase [3] -2.55% | viability [4] 86.3% | viability [5] 92.8% | inhibition [6] 1.36% | RAM network inhibition [7] 0.52%

O=C(O)CN1C(=O)COc2cc(S(=O)(=O)N3CCCC3)ccc21
inactive: growth inhibition [1] 4.97% | growth inhibition [2] -0.475% | viability increase [3] 0.05% | viability [4] 94.8% | viability [5] 102% | inhibition [6] 0% | RAM network inhibition [7] 2.14%

Cn1c(=O)n(C)c2cc(S(=O)(=O)O)ccc21
inactive: growth inhibition [1] 5.19% | growth inhibition [2] 4.85% | viability increase [3] -1.08% | viability [4] 97% | viability [5] 95% | inhibition [6] 1.38% | RAM network inhibition [7] 0.76%
